Drawing on ChEMBL document CHEMBL3797027, “Potent anti-proliferative actions of a non-diuretic glucosamine derivative of ethacrynic acid” (Bioorg Med Chem Lett, 2016), this text covers IC50 and Activity for one compound.

Each structure is given as a SMILES string. Activity calls are given as the source filed them. The calls are words filed in the database; no cut-off is given here.

Experiment [1] has as its system MDA-MB-468. Nature of the experiment: Cytotoxic activity against human MDA-MB-468 cells assessed as inhibition of cell proliferation incubated for 72 hrs by MTT assay. In kind it is functional, cell-based. The settings on record: MDA-MB-468, 72 h. The method in brief:
(§1)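 MTT cell survival assay. IC50 is the concentration that inhibits tumour cell proliferation by 50%, read from cell survival curves. Values are given as mean ± SD of three independent experiments.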
A general note: Tetrazolium dyes change colour on reduction, which living cells bring about.

Experiment [2] addresses Glutathione S-transferase P (Homo sapiens) (UniProt P09211). Nature of the experiment: Inhibition of GSTP1 in human H1299 cells assessed as reduction in GST-pi activity pre-incubated for 3 hrs followed by chlorodinitrobenzene and reduced glutathione addition by photometric assay.
The nature of experiment [3]: Cytotoxic activity against human HT1080 cells assessed as inhibition of cell proliferation incubated for 72 hrs by MTT assay. Type of experiment: functional, cell-based. As to conditions: HT-1080, 72 h. The method, boiled down:
as §1

Experiment [4] deals with NCI-H1299. Kind of experiment: Increase in cleaved PARP protein expression in p53 deficient human H1299 cells at 10 to 40 uM by Western blot method. Type of experiment: functional, cell-based. The method, boiled down: (§2)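 H1299 (p53-null), HCT116 (p53 wild type) and MDA-MB-231 (p53 mutant) cells were treated, then lysates were immunoblotted for p53, p21, PUMA and PARP. β-Actin served as loading control.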
In general terms: In western blotting, separated proteins are transferred to a membrane and probed.

Experiment [5] relates to HCT-116. Nature of the experiment: Increase in p53 protein expression in wild type p53 expressing human HCT116 cells at 10 to 40 uM by Western blot method. In kind it is functional, cell-based. The method, boiled down:
as §2

What is called IC50 is the point on the concentration scale where inhibition reaches its midpoint.

Chain of Glutathione S-transferase P (Homo sapiens) (P09211 2-210 limits assumed): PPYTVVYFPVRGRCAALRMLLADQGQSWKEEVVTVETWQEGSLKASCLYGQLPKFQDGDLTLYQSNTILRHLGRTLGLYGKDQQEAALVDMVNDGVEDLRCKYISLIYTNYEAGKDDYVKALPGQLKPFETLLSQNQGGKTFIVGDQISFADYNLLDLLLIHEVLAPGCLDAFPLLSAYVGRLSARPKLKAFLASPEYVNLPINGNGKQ

As to `C=C(CC)C(=O)c1ccc(OCC(=O)N[C@@H]2[C@@H](O)[C@H](O)[C@@H](CO)O[C@H]2O)c(Cl)c1Cl`, the IC50 in experiment [1] was 18.4 µM; in experiment [3] it was 16.3 µM. Moreover, in experiment [2], the Activity result is “Dose-dependent effect”. Further, the result in experiment [4] and in experiment [5] was Active.
